Test [1] deals with MCF7. Kind of test: Reduction in Cdk1 protein level in human MCF7 cells at 4 uM after 24 hrs by Western blot analysis. The class given is functional, cell-based. In outline:
(§1)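 MCF-7 cells (5 × 10⁵ per 60 mm dish) grown 24 h, then treated at 4 µM for 24 h. Lysis in ice-cold RIPA buffer with protease/phosphatase inhibitors; protein measured by Bradford. Fifty µg per lane resolved on 12% SDS-PAGE and transferred to PVDF. Blocked 2 h, primary antibody overnight at 4 °C, chemiluminescent detection; β-actin as loading control.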
In general terms: In western blotting, separated proteins are transferred to a membrane and probed.

For test [2], the system named is MCF7. In words: Cell cycle arrest in human MCF7 cells assessed as accumulation at G2/M phase using propidium iodide staining at 4 uM after 24 hrs by flow cytometry. Format: functional. In outline: (§2)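 MCF-7 cells (5 × 10⁵ per 60 mm dish) grown 24 h, then exposed to 4 µM compound for a further 24 h; DMSO-treated control. Cells trypsinised, fixed in ice-cold 70% ethanol at 4 °C for 30 min, RNase-treated (1 mg/mL, 37 °C, 30 min), stained with propidium iodide/citrate/Triton X-100. DNA content read on 20,000 events by flow cytometry; percent cells per phase reported.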
For orientation: Flow cytometry measures light scatter and fluorescence of single cells or particles in a stream.

Test [3] deals with MCF7. Kind of test: Cell cycle arrest in human MCF7 cells assessed as accumulation at G1 phase using propidium iodide staining at 4 uM after 24 hrs by flow cytometry. The class given is functional. In outline: as §2
The test system of test [4] is MCF7. Kind of test: Cell cycle arrest in human MCF7 cells assessed as accumulation at G0 phase using propidium iodide staining at 4 uM after 24 hrs by flow cytometry. The class given is functional. In outline:
as §2

The test system of test [5] is MCF7. Kind of test: Cell cycle arrest in human MCF7 cells assessed as accumulation at S phase using propidium iodide staining at 4 uM after 24 hrs by flow cytometry. The class given is functional. In outline: as §2
The test system of test [6] is MCF7. Kind of test: Cytotoxicity against human MCF7 cells at 4 uM after 24 hrs by MTT assay. Format: functional, cell-based. In outline: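 MCF-7 cells seeded at 10,000 per well, incubated overnight, then treated at 4 µM for 24 h; DMSO control. Medium replaced with MTT, 2 h at 37 °C. Formazan solubilised in extraction buffer, absorbance read at 570 nm, expressed as percent viability.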

Another test has as its system ZR-75-1. Kind of test: Cytotoxicity against human ZR-75-1 cells by sulforhodamine B method. The class given is functional.
Test [7] relates to MCF7. In words: Induction of apoptosis in human MCF7 cells assessed as DNA fragmentation at 4 uM after 24 hrs by TUNEL assay relative to control. The class given is functional, cell-based. In outline:
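MCF-7 cells treated at 4 µM for 24 h; untreated cells as control. Nuclear DNA fragmentation detected by TdT-mediated fluorescein-dUTP nick-end labelling (ApoAlert kit). Labelled cells imaged by confocal microscopy, green stain marking TUNEL-positive cells.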

In the next test the test system is PC-3. In words: Cytotoxicity against human PC3 cells by sulforhodamine B method. Format: functional. Background: In SRB staining, fixed cells bind dye roughly in proportion to their protein.
The subject of a further test is A2780. In words: Cytotoxicity against human A2780 cells by sulforhodamine B method. Format: functional.
Test [8] can be described thus: Cytotoxicity against human DWD cells by sulforhodamine B method. The class given is functional.
The subject of test [9] is MCF7. In words: Induction of apoptosis in human MCF7 cells assessed up-regulation of p53 protein level at 4 uM after 24 hrs by Western blot analysis. Format: functional, cell-based. In outline:
as §1

The test system of test [10] is MCF7. Kind of test: Induction of apoptosis in human MCF7 cells assessed up-regulation of p21 protein level at 4 uM after 24 hrs by Western blot analysis. The class given is functional, cell-based. In outline:
as §1

For test [11], the system named is MCF7. Kind of test: Induction of apoptosis in human MCF7 cells assessed as up-regulation of Bax gene at 4 uM after 24 hrs by Western blot analysis. The class given is functional, cell-based. In outline: as §1
For another test, the system named is SiHa. Kind of test: Cytotoxicity against human SiHa cells by sulforhodamine B method. Format: functional.
Test [12] is described as follows: Cytotoxicity against human Gurav cells by sulforhodamine B method. The class given is functional.
A further test has as its system HOP-62. Kind of test: Cytotoxicity against human HOP62 cells by sulforhodamine B method. Format: functional.
Test [13] deals with MCF7. In words: Down regulation of HDAC-1 protein in human MCF7 cells at 4 uM after 24 hrs by Western blot analysis. Format: functional, cell-based. In outline:
as §1

In test [14] the test system is MCF7. Kind of test: Cytotoxicity against human MCF7 cells by sulforhodamine B method. The class given is functional.
Another test concerns the target Tubulin (Homo sapiens) (UniProt P68371+Q9H4B7+P0DPH7+P68366+Q13509+Q71U36+P04350+Q3ZCM7+P07437+P68363+Q9BQE3+Q6PEY2+Q13885+Q9BVA1+Q9BUF5). Kind of test: Inhibition of tubulin polymerization in human MCF7 cells assessed as disruption of microtubule network at 4 uM after 24 hrs by DAPI based immunofluorescence assay. Format: cell-based. In outline:
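MCF-7 cells on glass coverslips incubated 24 h with or without 4 µM compound. Fixed in 4% paraformaldehyde/0.02% glutaraldehyde, permeabilised in −20 °C methanol, blocked 1 h in 1% BSA/PBS. Stained with mouse anti-tubulin primary and Cy3 anti-mouse IgG secondary, nuclei with DAPI. Confocal images scored for microtubule integrity; nocodazole as reference.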

The subject of test [15] is MCF7. Kind of test: Down regulation of HDAC-3 protein in human MCF7 cells at 4 uM after 24 hrs by Western blot analysis. The class given is functional, cell-based. In outline: as §1
The subject of a further test is A549. In words: Cytotoxicity against human A549 cells by sulforhodamine B method. The class given is functional.
The next test deals with COLO 205. Kind of test: Cytotoxicity against human COLO205 cells by sulforhodamine B method. The class given is functional.
Test [16] concerns MCF7. In words: Induction of apoptosis in human MCF7 cells assessed as activation of procaspase-7 at 4 uM after 24 hrs by Western blot analysis. Format: functional, cell-based. In outline: as §1
In the next test the test system is KB. Kind of test: Cytotoxicity against human KB cells by sulforhodamine B method. Format: functional.
Test [17] deals with MCF7. Kind of test: Down regulation of NF-kappa B p65 protein in human MCF7 cells at 4 uM after 24 hrs by Western blot analysis. Format: functional, cell-based. In outline:
as §1

Calls of active or inactive are those of the source. The calls are words filed in the database; no cut-off is given here.

For `C[C@]12CC[C@@H]3c4ccc(O)cc4CC[C@H]3[C@@H]1CC[C@@H]2O` [ESTRADIOL], the outcome in the test with MCF7 [1] and in the test with MCF7 [6] was Active. Moreover, the Activity with MCF7 [2] is recorded as 23.8%; in the test on MCF7 [3], 50%; with MCF7 [4] it was 0.83%; in the test with MCF7 [5] it was 25.26%.

A word on the GI50: it is the concentration giving 50% growth inhibition. Consider `COc1cc2c(cc1OCc1cn(CCCOc3ccc4c(c3)CC[C@@H]3[C@@H]4CC[C@]4(C)[C@@H](O)CC[C@@H]34)nn1)N=C[C@@H]1C[C@@H](F)CN1C2=O`, for which the GI50 (in the test with ZR-75-1; with PC-3; with A2780; in [8]; in the test on SiHa; in test [12]) was < 100 nM each time. Further, the GI50 is < 100 nM in the test on HOP-62; < 100 nM in the test with MCF7 [14]; < 100 nM with A549; 110 nM with COLO 205; < 100 nM in the test on KB. Moreover, the outcome in the test with MCF7 [7], in the test on MCF7 [9], in the test on MCF7 [10], in the test on MCF7 [1], in the test on MCF7 [11] and with MCF7 [13] was Active. For the same compound, the outcome in the test on MCF7 [15], in the test with MCF7 [16], in the test on MCF7 [6] and in the test with MCF7 [17] was Active. In addition, the Activity in the test on MCF7 [2] is 36.64%; in the test on MCF7 [3], 30.76%; in the test with MCF7 [4], 2%; with MCF7 [5], 30.59%. In addition, the inhibition result at Tubulin (Homo sapiens) is “Active”.

For `COc1cc2c(cc1OCc1cn(CCCCCOc3ccc4c(c3)CC[C@@H]3[C@@H]4CC[C@]4(C)[C@@H](O)CC[C@@H]34)nn1)N=C[C@@H]1C[C@@H](F)CN1C2=O`, the GI50 in the test on ZR-75-1 is < 100 nM; in the test on PC-3, < 100 nM; in the test on A2780, < 100 nM; in test [8], 120 nM; in the test on SiHa, 110 nM; in the test on HOP-62, 110 nM. For the same compound, the GI50 in the test on MCF7 [14] is < 100 nM; with A549, < 100 nM; with COLO 205, 120 nM; with KB, < 100 nM. The result with MCF7 [7], in the test on MCF7 [9], in the test on MCF7 [10], with MCF7 [11], in the test with MCF7 [16] and in the test on MCF7 [6] was Active. Also, the Activity with MCF7 [2] was found to be 32.4%; in the test on MCF7 [3], 42.5%; with MCF7 [4], 0.82%; in the test with MCF7 [5] it was 25.8%. The inhibition entry at Tubulin (Homo sapiens) was “Active”.

`COc1cc2c(cc1O)N=C[C@@H]1CCCN1C2=O`: the GI50 was found to be 200 nM in the test on PC-3; 140 nM with A2780; 170 nM with SiHa; 160 nM in test [12]; 150 nM in the test with HOP-62; 170 nM in the test with MCF7 [14]. Also, the figures for the GI50 with A549, in the test with COLO 205 and in the test on KB were 160 nM, 110 nM and 170 nM, respectively. Besides, the result in the test on MCF7 [1] and with MCF7 [6] was Active. Further, the Activity in the test on MCF7 [2] is given as 4.83%; in the test with MCF7 [3], 73.66%; in the test with MCF7 [4], 8.5%; in the test with MCF7 [5] it was 13%.

With `COc1cc2c(cc1OCCCN1CCN(CCCOc3ccc4c(c3)CC[C@@H]3[C@@H]4CC[C@]4(C)[C@@H](O)CC[C@@H]34)CC1)N=C[C@@H]1CCCN1C2=O`, the GI50 with ZR-75-1 worked out at 120 nM; in the test on PC-3, 140 nM; in the test on A2780, 1300 nM; in [8] it was 120 nM; in the test on SiHa it was 130 nM; in [12], 140 nM. Also, the concentration for 50% growth inhibition (GI50) with HOP-62 was 1140 nM; in the test with MCF7 [14], 110 nM; in the test with A549, 120 nM; in the test on COLO 205, 130 nM; in the test with KB, 190 nM. For the same compound, the Activity is on record as 24.01% in the test with MCF7 [2], 47.9% with MCF7 [3], 2.84% in the test with MCF7 [4] and 25.2% in the test with MCF7 [5]. In the test with MCF7 [6], the result was Active.

In the case of `COc1cc2c(cc1OCCCN1CCN(CCCOc3ccc4c(c3)CC[C@@H]3[C@@H]4CC[C@]4(C)[C@@H](O)CC[C@@H]34)CC1)N=C[C@@H]1C[C@@H](F)CN1C2=O`, the GI50 in the test on ZR-75-1 is < 100 nM; in the test on PC-3, < 100 nM; in the test on A2780, < 100 nM; in [8], 100 nM; in the test on SiHa, 150 nM; in test [12] it was 110 nM. In addition, the GI50 was 110 nM in the test with HOP-62; < 100 nM in the test on MCF7 [14]; < 100 nM with A549; 130 nM with COLO 205; 120 nM in the test on KB. Moreover, the Activity in the test on MCF7 [2] was 24.33%; with MCF7 [3] it was 50.53%; with MCF7 [4], 0.87%; in the test on MCF7 [5] it was 24.01%. For the same compound, the result with MCF7 [6] was Active.

(Values after ChEMBL document CHEMBL1765029, “Synthesis and biological evaluation of estradiol linked pyrrolo[2,1-c][1,4]benzodiazepine (PBD) conjugates as potential anticancer agents” (2011).)
